{"data": "Measurements gathered from unrelated publications", "cell line": "PC-3", "observed": "cell growth or viability", "method": "MTT", "note": "Each line is one published result; the experiments were not run side by side."}
{"SMILES": "Cc1ccc(-c2cc(-c3c(Cl)cccc3Cl)c3c(=O)[nH]c(=O)[nH]c3n2)cc1", "time": "48 h", "IC50 [µM]": 48.9}
{"SMILES": "CCOc1nc(-c2cccc(O)c2)cc(-c2cc3ccccc3nc2N2CCOCC2)c1C#N", "time": "72 h", "IC50 [µM]": 0.118}
{"SMILES": "COc1ccc(-c2cc(-c3ccc(C)cc3)nc3c2c(=O)n(C)c(=O)n3C)cc1OC", "time": "48 h", "IC50 [µM]": 38.9}
{"SMILES": "COc1cc2ncnc(N(C)c3ccc4c(c3)/C(=C/c3cccc(Cl)c3)C(=O)N4C)c2cc1OC", "IC50 [µM]": 5.5}
{"SMILES": "CCCOc1nc(-c2cccc(O)c2)cc(-c2cc3ccccc3nc2N2CCOCC2)c1C#N", "time": "72 h", "IC50 [µM]": 0.155}
{"SMILES": "Cc1nc(Nc2ccc3c(c2)CC(=O)N3)c2ccccc2n1", "IC50 [µM]": 20.6}
{"SMILES": "[NH2][Pt]([NH2])([Cl])[Cl]", "IC50 [µM]": 8.3}
{"SMILES": "Nc1n[nH]c2nc(-c3cccc(O)c3)cc(-c3cc4ccccc4nc3N3CCOCC3)c12", "time": "72 h", "IC50 [µM]": 0.0564}
{"SMILES": "Cc1nc(N(C)c2ccc3c(c2)/C(=C/c2ccccc2Cl)C(=O)N3C)c2ccccc2n1", "IC50 [µM]": 23.7}
{"SMILES": "COc1ccc(-c2cc(-c3cc(OC)ccc3OC)c3c(=O)[nH]c(=O)[nH]c3n2)cc1", "time": "48 h", "IC50 [µM]": 19.1}
{"SMILES": "Cc1nc(Nc2ccc3c(c2)/C(=C/c2ccccc2C)C(=O)N3)c2ccccc2n1", "IC50 [µM]": 26.7}
{"SMILES": "Cc1ccc(-c2cc(-c3c(Cl)cccc3Cl)c3c(=O)n(C)c(=O)n(C)c3n2)cc1", "time": "48 h", "IC50 [µM]": 9.89}
{"SMILES": "CCOc1nc(-c2cccc(O)c2)cc(-c2cc3cc(Cl)ccc3nc2N2CCOCC2)c1C#N", "time": "72 h", "IC50 [µM]": 0.174}
{"SMILES": "COc1cccc2c1C(=O)c1c(O)c3c(c(O)c1C2=O)C[C@@](O)(C(=O)CO)C[C@@H]3O[C@H]1C[C@H](N)[C@H](O)[C@H](C)O1", "time": "72 h", "IC50 [µM]": 0.61}
